Assay results from ChEMBL document CHEMBL2321703, “Identification of novel D-amino acid oxidase inhibitors by in silico screening and their functional characterization in vitro” (J Med Chem, 2013).
The source made the active and inactive calls. The calls are words filed in the database; no cut-off is given here.

What was measured:
[1] = molecular target: T1, D-amino-acid oxidase (Homo sapiens, UniProt P14920); assay: Inhibition of human recombinant N-terminal His-tagged DAO expressed in Escherichia coli BL21(DE3) using D-alanine as substrate assessed as residual activity at 10000 uM by colorimetric assay relative to control
In short: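 Purified enzyme (0.23–4.2 μg) in air-saturated 40 mM sodium pyrophosphate pH 8.3, 23 U catalase, 60 μM FAD, 10 mM D-amino acid substrate, with compound; 37 °C, 10 min; stopped with trichloroacetic acid. 2-Oxo acid reacted with 2,4-dinitrophenylhydrazine, A445 read against substrate-free blank.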
Target sequence in this assay (P14920 whole entry, looked up): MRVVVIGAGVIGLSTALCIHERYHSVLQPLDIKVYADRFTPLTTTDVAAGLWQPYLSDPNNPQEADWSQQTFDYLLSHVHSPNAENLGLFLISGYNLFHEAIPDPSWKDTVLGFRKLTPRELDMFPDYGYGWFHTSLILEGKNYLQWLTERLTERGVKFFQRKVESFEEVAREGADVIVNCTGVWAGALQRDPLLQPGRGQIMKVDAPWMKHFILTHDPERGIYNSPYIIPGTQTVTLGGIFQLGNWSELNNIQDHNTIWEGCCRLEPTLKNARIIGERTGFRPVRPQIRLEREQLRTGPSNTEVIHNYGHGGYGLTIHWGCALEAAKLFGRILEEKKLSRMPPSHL

[2] = molecular target: T2, Serine racemase (Homo sapiens) (UniProt Q9GZT4); assay: (§1) Inhibition of human recombinant N-terminal His-tagged serine racemase expressed in Escherichia coli BL21(DE3) using L-serine as substrate after 10 mins by fluorescence assay
T2 sequence (whole entry): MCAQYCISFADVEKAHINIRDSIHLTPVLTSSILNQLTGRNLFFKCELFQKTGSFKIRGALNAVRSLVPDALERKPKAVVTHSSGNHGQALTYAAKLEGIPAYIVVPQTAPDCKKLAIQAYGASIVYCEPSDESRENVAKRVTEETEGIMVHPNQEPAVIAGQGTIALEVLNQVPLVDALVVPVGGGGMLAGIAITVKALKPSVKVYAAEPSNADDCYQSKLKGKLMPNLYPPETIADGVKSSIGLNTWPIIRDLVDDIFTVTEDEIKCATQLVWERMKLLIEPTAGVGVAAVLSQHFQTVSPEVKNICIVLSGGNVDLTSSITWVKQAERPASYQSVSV
In short: (§2)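 Purified enzyme (30 μg) in 40 mM Tris-HCl pH 8.0, 60 μM pyridoxal phosphate, 1 mM MgCl2, ATP, 1 mM dithiothreitol, 10 mM L-Ser, with compound; 37 °C, 10 min; methanol stop. D-Ser quantified by OPA/Boc-L-cysteine derivatization and reversed-phase HPLC fluorescence (ex 344, em 443 nm).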

[3] = molecular target: T3, Serine racemase (Homo sapiens, UniProt Q9GZT4); assay: as §1; in short: as §2
T3 sequence (Q9GZT4 whole entry): T2 sequence (whole entry)

[4] = molecular target: T1, D-amino-acid oxidase; assay: Inhibition of human recombinant N-terminal His-tagged DAO expressed in Escherichia coli BL21(DE3) using D-alanine as substrate by colorimetric assay
[5] = molecular target: T1, D-amino-acid oxidase; assay: Inhibition of human recombinant N-terminal His-tagged DAO expressed in Escherichia coli BL21(DE3) using D-serine as substrate by colorimetric assay
[6] = molecular target: T4, D-aspartate oxidase (Homo sapiens) (UniProt Q99489); assay: (§3) Inhibition of human recombinant N-terminal His-tagged DDO expressed in Escherichia coli BL21(DE3) using D-aspartate as substrate by colorimetric assay
T4 sequence (whole entry): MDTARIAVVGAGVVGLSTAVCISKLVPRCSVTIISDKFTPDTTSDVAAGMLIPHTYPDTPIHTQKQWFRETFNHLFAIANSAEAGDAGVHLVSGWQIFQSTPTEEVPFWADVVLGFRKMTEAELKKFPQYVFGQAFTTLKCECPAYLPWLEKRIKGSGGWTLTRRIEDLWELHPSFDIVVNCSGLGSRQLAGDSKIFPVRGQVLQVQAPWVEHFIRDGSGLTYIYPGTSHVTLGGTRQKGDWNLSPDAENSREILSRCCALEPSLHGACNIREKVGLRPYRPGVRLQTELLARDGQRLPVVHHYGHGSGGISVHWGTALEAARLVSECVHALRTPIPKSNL
In short: (§4)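 Purified enzyme (0.23–4.2 μg) with 10 mM D-Asp in air-saturated 40 mM sodium pyrophosphate pH 8.3, 23 U catalase, 60 μM FAD; 37 °C, 10 min; trichloroacetic acid stop; 2-oxo acid measured as 2,4-dinitrophenylhydrazone at A445.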

[7] = molecular target: T5, D-aspartate oxidase (Homo sapiens, UniProt Q99489); assay: as §3; in short: as §4
T5 sequence (Q99489 whole entry): T4 sequence (whole entry)

[8] = molecular target: T1, D-amino-acid oxidase; assay: Inhibition of human recombinant DAO expressed in G418-resistant HEK293/NEO cells assessed as effect on D-alanine level at 83 uM incubated for 30 mins prior to D-alanine addition measured after 24 hrs by HPLC analysis relative to vehicle-treated control; type: cell-based
In short: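 HEK293 cells stably carrying HA-tagged human DAO (clone 293.HA-hDAO-24) or empty vector (293/NEO), seeded at 1 × 10^6. Next day, fresh medium and 83 μM compound or vehicle (5% DMSO solution) for 30 min, then 17 mM D-Ala for 24 h. Cells methanol-extracted; D-/L-Ala by OPA/NAC-derivatized HPLC. Three independent assays, Dunnett test vs vehicle.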
Target sequence in this assay (P14920 whole entry, looked up): as the sequence (P14920 whole entry, looked up) above

[9] = test system: HEK293; assay: Effect on L-alanine level in G418-resistant HEK293 cells at 17 uM by HPLC analysis relative to vehicle-treated control; type: functional, cell-based; conditions: Homo sapiens
In short: (§5)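 293/NEO (empty-vector, G418-selected) or 293.HA-hDAO-24 (stable N-terminal HA-tagged human DAO) cells, 1 × 10^6 seeded, maintained in DMEM/10% FBS/800 μg/mL G418; next day fresh medium, compound or vehicle (5% DMSO solution) for 30 min, then 17 mM D-Ala for 24 h. Methanol extraction; D-/L-Ala by OPA/NAC derivatization HPLC with fluorescence; mean ± SD of three assays; Dunnett test vs vehicle.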

[10] = test system: HEK293; assay: Effect on L-alanine level in G418-resistant HEK293 cells at 83 uM by HPLC analysis relative to vehicle-treated control; type: functional, cell-based; conditions: Homo sapiens; in short: as §5
[11] = test system: HEK293/NEO; assay: Effect on L-alanine level in G418-resistant HEK293/NEO cells at 83 uM by HPLC analysis relative to vehicle-treated control; type: functional, cell-based; conditions: Homo sapiens; in short: as §5
[12] = test system: D-amino-acid oxidase (Homo sapiens), P14920 [Y224A]; assay: (§6) Inhibition of human recombinant N-terminal His-tagged DAO Y224A mutant expressed in Escherichia coli BL21(DE3) using D-alanine as substrate after 10 mins by Lineweaver-Burk plot analysis
D-amino-acid oxidase (Homo sapiens), P14920 [Y224A], sequence (P14920 whole entry Y224A): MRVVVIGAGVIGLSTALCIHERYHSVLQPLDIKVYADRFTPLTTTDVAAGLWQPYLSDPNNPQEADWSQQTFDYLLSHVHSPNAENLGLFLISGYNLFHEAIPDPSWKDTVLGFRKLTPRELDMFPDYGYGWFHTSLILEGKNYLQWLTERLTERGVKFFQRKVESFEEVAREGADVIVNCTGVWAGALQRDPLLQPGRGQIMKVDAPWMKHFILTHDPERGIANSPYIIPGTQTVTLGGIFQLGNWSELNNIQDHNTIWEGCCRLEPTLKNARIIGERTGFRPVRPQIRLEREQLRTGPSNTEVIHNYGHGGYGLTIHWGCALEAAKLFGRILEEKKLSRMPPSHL

[13] = molecular target: D-amino-acid oxidase (Homo sapiens, UniProt P14920, Y224A); assay: as §6
D-amino-acid oxidase (Homo sapiens, UniProt P14920, Y224A), sequence (P14920 whole entry Y224A): as above

[14] = test system: D-amino-acid oxidase (Homo sapiens), P14920 [Y224F]; assay: (§7) Inhibition of human recombinant N-terminal His-tagged DAO Y224F mutant expressed in Escherichia coli BL21(DE3) using D-alanine as substrate after 10 mins by Lineweaver-Burk plot analysis
D-amino-acid oxidase (Homo sapiens), P14920 [Y224F], sequence (P14920 whole entry Y224F): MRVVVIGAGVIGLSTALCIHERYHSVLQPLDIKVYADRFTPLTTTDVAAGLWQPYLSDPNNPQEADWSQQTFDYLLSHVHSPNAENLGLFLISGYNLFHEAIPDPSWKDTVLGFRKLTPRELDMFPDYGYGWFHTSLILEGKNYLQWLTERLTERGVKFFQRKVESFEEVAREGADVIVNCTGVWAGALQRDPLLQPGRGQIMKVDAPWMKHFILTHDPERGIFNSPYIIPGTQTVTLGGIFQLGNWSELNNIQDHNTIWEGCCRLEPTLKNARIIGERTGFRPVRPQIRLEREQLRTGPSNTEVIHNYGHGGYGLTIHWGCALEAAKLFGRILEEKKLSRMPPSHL

[15] = molecular target: D-amino-acid oxidase (Homo sapiens, UniProt P14920, Y224F); assay: as §7
D-amino-acid oxidase (Homo sapiens, UniProt P14920, Y224F), sequence (P14920 whole entry Y224F): as above

[16] = molecular target: T1, D-amino-acid oxidase; assay: Competitive inhibition of human recombinant N-terminal His-tagged DAO expressed in Escherichia coli BL21(DE3) using D-alanine as substrate by Lineweaver-Burk plot analysis
In short: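 Purified N-terminal His-tagged human DAO from E. coli BL21(DE3)pLysS. Colorimetric 2-oxo acid assay in air-saturated 40 mM sodium pyrophosphate pH 8.3 with catalase, 60 μM FAD and 0.5–40 mM D-Ala, 37 °C for 10 min. Stopped with TCA, derivatized with 2,4-dinitrophenylhydrazine, read at A445. Lineweaver–Burk plots; Ki confirmed by slope replot against inhibitor concentration. Three independent experiments.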
Target sequence in this assay (P14920 whole entry, looked up): as the sequence (P14920 whole entry, looked up) above

[17] = molecular target: T1, D-amino-acid oxidase; assay: Binding affinity to human recombinant N-terminal His-tagged DAO expressed in Escherichia coli BL21(DE3) at 40 uM after 2 to 30 mins by absorption spectra analysis; conditions: 200 uM, in the assay text read “at 200 uM” for “at 40 uM”
In short: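 Purified enzyme at 1.7 μg/μL in 10 mM sodium pyrophosphate pH 8.3 with 2 mM EDTA, 5 mM 2-mercaptoethanol, 10% (v/v) glycerol; wavelength scans at 25 °C before and after compound addition (final 40 μM or 200 μM depending on compound), recorded at indicated times; binding inferred from perturbation of the absorption spectrum.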
Target sequence in this assay (P14920 whole entry, looked up): as above

[18] = molecular target: T1, D-amino-acid oxidase; assay: Inhibition of human recombinant N-terminal His-tagged DAO expressed in Escherichia coli BL21(DE3) using D-alanine as substrate by Lineweaver-Burk plot analysis
Target sequence in this assay (P14920 whole entry): as the sequence (P14920 whole entry, looked up) above

[19] = test system: HEK293/NEO; assay: Effect on L-alanine level in G418-resistant HEK293/NEO cells at 17 uM by HPLC analysis relative to vehicle-treated control; type: functional, cell-based; conditions: Homo sapiens; in short: as §5
[20] = molecular target: T1, D-amino-acid oxidase; conditions: HEK293/NEO, 17 uM
Target sequence in this assay (P14920 whole entry, looked up): as above

[21] = molecular target: T1, D-amino-acid oxidase; conditions: HEK293, 83 uM
Target sequence in this assay (P14920 whole entry, looked up): as above

[22] = molecular target: T1, D-amino-acid oxidase; assay: Binding affinity to human recombinant N-terminal His-tagged DAO expressed in Escherichia coli BL21(DE3) at 200 uM after 2 to 30 mins by absorption spectra analysis
[23] = molecular target: T1, D-amino-acid oxidase
Target sequence in this assay (P14920 whole entry): as the sequence (P14920 whole entry, looked up) above

Structure (SMILES)	inhibition [2]	IC50 [3] [µM]	IC50 [4] [µM]	inhibition [4]	IC50 [5] [µM]	inhibition [6]	IC50 [7] [µM]	inhibition [8]	Activity [9]	Activity [10]	Activity [11]	inhibition [12]	Ki [13] [µM]	inhibition [14]	Ki [15] [µM]	inhibition [16]	inhibition [5]	Ki [18] [µM]	Activity [19]	also measured
CCCc1sc(C(=O)O)cc1CC	Dose-dependent effect	> 10000	> 10000	Dose-dependent effect	7900	Dose-dependent effect	> 10000	–	–	–	–	–	–	–	–	–	–	–	–	Activity [1]: 67.1%
O=C(O)c1cc2c(s1)CCC2	Dose-dependent effect	5280	59.8	Dose-dependent effect	28.5	Dose-dependent effect	> 10000	inactive	inactive	inactive	inactive	Dose-dependent effect	4.59	Dose-dependent effect	14.4	Active	Dose-dependent effect	9.92	–	Activity [17]: Active
O=C(O)c1cc2occc2[nH]1	–	> 100	–	–	–	–	> 100	–	inactive	–	–	Dose-dependent effect	–	Dose-dependent effect	–	Active	Dose-dependent effect	–	inactive	inhibition [20]: inactive
O=c1oc2ccccc2cc1O [3-HYDROXYCOUMARIN]	Dose-dependent effect	> 10000	0.943	Dose-dependent effect	0.44	Dose-dependent effect	7580	inactive	inactive	inactive	inactive	Dose-dependent effect	3.69	Dose-dependent effect	0.265	Active	Dose-dependent effect	0.156	inactive	inhibition [21]: Active; Activity [22]: Active
O=C(O)c1ccccc1 [BENZOIC ACID]	–	> 10000	65.7	–	46.9	–	> 10000	–	–	–	–	Dose-dependent effect	37.5	Dose-dependent effect	54	Active	Dose-dependent effect	10.9	–	Activity [17]: Active; Ki [23]: 7 µM
O=C(O)c1ccsc1	Dose-dependent effect	8210	–	Dose-dependent effect	–	Dose-dependent effect	> 10000	inactive	inactive	inactive	inactive	Dose-dependent effect	–	Dose-dependent effect	–	Active	Dose-dependent effect	–	inactive	inhibition [21]: Active; Activity [22]: Active
O=C(O)/C=C/c1cccc(O)c1	Dose-dependent effect	8390	> 10000	Dose-dependent effect	6270	Dose-dependent effect	> 10000	–	–	–	–	–	–	–	–	–	Dose-dependent effect	–	–	Activity [1]: 51.5%
